The term IC50 denotes the concentration that gives 50% inhibition. Read a low IC50 as greater potency.

Consider 14 molecules from ChEMBL document CHEMBL1158112, “A nitrogen-containing 3-alkyl-1,4-benzoquinone and a gomphilactone derivative from Embelia ribes” (J Nat Prod, 2006).

Calls of active or inactive are those of the source. No cut-off for these calls is given here.

Experiment [1] has as its target Prothrombin (Homo sapiens) (UniProt P00734). The experiment can be described thus: Inhibition of thrombin at 50 uM.
In another experiment the test system is A549. Nature of the experiment: Cytotoxicity against human A549 cells after 96 hrs by MTT assay. The format is functional, cell-based. To be noted: A549, 96 h. Summed up:
(§1)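 Cells grown in RPMI1640 with 10% FBS, 100 units/mL penicillin and 100 µg/mL streptomycin, at 37 °C in humidified 5% CO2. Seeded at 1200 cells/well; compounds added after 24 h at five concentrations (final DMSO 0.1%), triplicate wells.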
Background: Formazan colour is commonly taken as a measure of viable cells.

The subject of the next experiment is A2780. Nature of the experiment: Cytotoxicity against human A2780 cells after 96 hrs by MTT assay. It is filed as functional, cell-based. The note with it: A2780, 96 h. Summed up:
as §1

The next experiment concerns Bel-7402. Nature of the experiment: Cytotoxicity against human Bel-7402 cells after 96 hrs by MTT assay. It is filed as functional, cell-based. The note with it: Bel-7402, 96 h. Summed up: as §1
A further experiment concerns BGC-823. Nature of the experiment: Cytotoxicity against human BGC-823 cells after 96 hrs by MTT assay. It is filed as functional, cell-based. The note with it: BGC-823, 96 h. Summed up:
as §1

Another experiment relates to HCT-8. The experiment can be described thus: Cytotoxicity against human HCT8 cells after 96 hrs by MTT assay. It is filed as functional, cell-based. To be noted: HCT-8, 96 h. Summed up: as §1
The target in experiment [2] is T1, Tyrosine-protein phosphatase non-receptor type 1 (Homo sapiens) (UniProt P18031).
T1 sequence (whole entry): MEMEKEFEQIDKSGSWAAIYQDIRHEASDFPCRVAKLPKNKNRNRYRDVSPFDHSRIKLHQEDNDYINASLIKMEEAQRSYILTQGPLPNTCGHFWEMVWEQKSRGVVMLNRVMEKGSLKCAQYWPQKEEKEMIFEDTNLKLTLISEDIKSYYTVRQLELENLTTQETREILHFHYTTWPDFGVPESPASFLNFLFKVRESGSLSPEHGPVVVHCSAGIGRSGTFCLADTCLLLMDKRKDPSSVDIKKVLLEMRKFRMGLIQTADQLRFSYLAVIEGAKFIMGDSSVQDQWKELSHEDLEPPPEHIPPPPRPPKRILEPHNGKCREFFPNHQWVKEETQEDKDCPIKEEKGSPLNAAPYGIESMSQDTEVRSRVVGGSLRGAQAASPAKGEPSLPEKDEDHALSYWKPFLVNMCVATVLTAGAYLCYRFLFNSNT
The experiment can be described thus: Inhibition of PTP1B at 50 uM.

Consider `CCCCC/C=C\C/C=C\CCCCCCCc1cc(O)cc(O)c1`, for which the outcome in experiment [1] and in experiment [2] was inactive. In addition, the IC50 came to 1420 nM in the experiment on A549; 1570 nM with A2780; 1910 nM with Bel-7402; 1790 nM in the experiment on BGC-823; 1540 nM in the experiment on HCT-8.
For `CCCCCCCCCCCCCC1=C(O)/C(=C2\C(=O)Oc3c2cc(O)c(O)c3CCCCCCCCCCCCC)OC1=O`, the outcome in experiment [1] and in experiment [2] was inactive. The half-maximal inhibitory concentration (IC50) in the experiment on A549, in the experiment on A2780, in the experiment with Bel-7402, with BGC-823 and in the experiment on HCT-8 was more than 10 µg/mL in each case.
In the case of `CCCCCCCC/C=C\CCCCCCCc1cc(O)cc(O)c1`, the outcome in experiment [1] and in experiment [2] was inactive. For the same molecule, the IC50 with A549 came to 460 nM; in the experiment with A2780 it was 1060 nM; in the experiment with Bel-7402 it was 1070 nM; with BGC-823, 1430 nM; in the experiment with HCT-8 it was 780 nM.
Take `CCCCCCCCCCCCCC1=C(O)C(=O)C=C(NCCCC(=O)O)C1=O`: the result in experiment [1] and in experiment [2] was inactive. For the same molecule, the concentration for half-maximal inhibition (IC50) with A549, in the experiment on A2780, with Bel-7402, in the experiment on BGC-823 and in the experiment on HCT-8 was more than 10 µg/mL in each case.
For the molecule `COc1cc([C@H]2c3c(cc(OC)c(O)c3OC)C[C@@H](CO)[C@@H]2CO[C@@H]2O[C@H](CO)[C@@H](O)[C@H](O)[C@H]2O)cc(OC)c1O`, the result in experiment [1] and in experiment [2] was inactive. Besides, the concentration for half-maximal inhibition (IC50) in the experiment on A549, in the experiment with A2780, with Bel-7402, with BGC-823 and in the experiment with HCT-8 was more than 10 µg/mL in each case.
`CCCCCc1cc(O)cc(OC)c1`: the outcome in experiment [1] and in experiment [2] was inactive. Further, the IC50 with A549, with A2780, in the experiment on Bel-7402, in the experiment on BGC-823 and in the experiment on HCT-8 was more than 10 µg/mL throughout.
`CC[C@H](CC[C@@H](C)[C@H]1CC[C@H]2[C@@H]3CC=C4C[C@@H](O)CC[C@]4(C)[C@H]3CC[C@]12C)C(C)C` [BETA-SITOSTEROL]: the outcome in experiment [1] and in experiment [2] was inactive. In addition, the IC50 in the experiment with A549, with A2780, with Bel-7402, in the experiment with BGC-823 and with HCT-8 was more than 10 µg/mL in each case.
As to `CCCCCCCCCCCCCCCc1cc(O)cc(O)c1` [CARDOL], the result in experiment [1] and in experiment [2] was inactive. Further, the half-inhibitory concentration (IC50) in the experiment on A549 was determined as 1430 nM; in the experiment with A2780, 1310 nM; with Bel-7402, 1930 nM; with BGC-823, 1740 nM; in the experiment on HCT-8 it was 1480 nM.
For `Oc1cc(O)c2c(c1)O[C@H](c1ccc(O)c(O)c1)[C@@H](O)C2` [CIANIDANOL], the result in experiment [1] and in experiment [2] was inactive. For the same molecule, the IC50 in the experiment on A549, with A2780, in the experiment with Bel-7402, in the experiment on BGC-823 and in the experiment with HCT-8 was more than 10 µg/mL each time.
On to `COc1cc(O[C@@H]2O[C@H](CO)[C@@H](O)[C@H](O)[C@H]2O)cc(OC)c1O` [KOABURASIDE], for which the result in experiment [1] and in experiment [2] was inactive. Also, the IC50 in the experiment with A549, with A2780, in the experiment with Bel-7402, in the experiment with BGC-823 and in the experiment on HCT-8 was more than 10 µg/mL in each case.
For the molecule `COc1cc(O)cc(OC)c1O[C@@H]1O[C@H](CO)[C@@H](O)[C@H](O)[C@H]1O` [LEONURISIDE], the result in experiment [1] and in experiment [2] was inactive. In addition, the IC50 with A549, in the experiment on A2780, with Bel-7402, in the experiment on BGC-823 and with HCT-8 was more than 10 µg/mL in each case.
For the molecule `CCCCCCCCCCCCCC1=C(O)C(=O)C=C(O)C1=O` [Rapanone], the outcome in experiment [1] and in experiment [2] was inactive. Further, the IC50 stood at 1580 nM in the experiment on A549; 1820 nM in the experiment on A2780; 1460 nM with Bel-7402; 1890 nM in the experiment on BGC-823; 1520 nM with HCT-8.
As to `CC[C@H](CC[C@@H](C)[C@H]1CC[C@H]2[C@@H]3CC=C4C[C@@H](O[C@@H]5O[C@H](CO)[C@@H](O)[C@H](O)[C@H]5O)CC[C@]4(C)[C@H]3CC[C@]12C)C(C)C` [SITOGLUSIDE], the result in experiment [1] and in experiment [2] was inactive. For the same molecule, the half-inhibitory concentration (IC50) with A549, in the experiment with A2780, in the experiment with Bel-7402, with BGC-823 and with HCT-8 was more than 10 µg/mL each time.
As for `CC[C@@]1(O)C(=O)OCc2c1cc1n(c2=O)Cc2cc3c(CN(C)C)c(O)ccc3nc2-1` [TOPOTECAN], the concentration for half-maximal inhibition (IC50) in the experiment on A549 came out at 3500 nM; in the experiment on A2780, 1200 nM; in the experiment on Bel-7402 it was 1400 nM; in the experiment on BGC-823, 3800 nM; in the experiment on HCT-8 it was 1200 nM.
